Test [1] addresses Dihydroorotate dehydrogenase (quinone), mitochondrial (Homo sapiens, UniProt Q02127). Kind of test: Inhibition of human DHODH expressed in Escherichia coli BL21(DE3) using L-dihydroorotate as substrate after 10 mins by DCIP dye reduction assay.
In test [2] the target is T1, Dihydroorotate dehydrogenase (Plasmodium falciparum) (UniProt Q54A96).
T1 sequence (whole entry): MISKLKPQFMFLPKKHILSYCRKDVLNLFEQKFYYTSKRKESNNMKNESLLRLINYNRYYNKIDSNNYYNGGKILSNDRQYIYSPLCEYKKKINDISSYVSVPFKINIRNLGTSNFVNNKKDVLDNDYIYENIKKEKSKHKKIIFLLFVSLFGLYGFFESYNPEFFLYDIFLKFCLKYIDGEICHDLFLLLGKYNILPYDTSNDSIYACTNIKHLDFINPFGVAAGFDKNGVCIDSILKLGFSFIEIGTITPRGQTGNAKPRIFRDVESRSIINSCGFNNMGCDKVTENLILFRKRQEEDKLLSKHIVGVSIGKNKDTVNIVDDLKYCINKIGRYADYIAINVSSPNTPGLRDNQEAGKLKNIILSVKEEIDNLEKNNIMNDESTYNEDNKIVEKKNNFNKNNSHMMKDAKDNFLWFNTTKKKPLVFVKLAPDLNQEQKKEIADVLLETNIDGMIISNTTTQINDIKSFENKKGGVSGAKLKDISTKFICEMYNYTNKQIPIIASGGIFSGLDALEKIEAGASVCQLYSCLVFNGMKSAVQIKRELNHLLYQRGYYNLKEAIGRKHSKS
The test can be described thus: Inhibition of Plasmodium falciparum DHODH expressed in Escherichia coli BL21 (DE3) using L-dihydroorotate as substrate at 10 uM after 10 mins by DCIP dye reduction assay. A digest of the protocol:
(§1)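 DCIP reduction read as absorbance decrease at 600 nm over 5 min. Enzyme preincubated 10 min with compound (DMSO stock diluted in assay buffer); reaction started with dihydroorotate, 500 μM final.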

Test [3] can be described thus: Immunosuppressive activity in ICR mouse B cells assessed as inhibition of LPS-stimulated cell proliferation after 72 hrs by MTT assay. In kind it is functional, cell-based.
Test [4] deals with Jurkat. The test can be described thus: Cytotoxicity against human Jurkat cells after 4 days by MTT assay. In kind it is cell-based. The following applies: 96 h.
Test [5] is described as follows: Immunosuppressive activity in mouse T cells assessed as inhibition of two way mixed lymphocyte reaction after 4 days by MTT assay. The following applies: T-cell, 96 h. In kind it is functional, cell-based.
The next test deals with T-cell. The test can be described thus: Selectivity ratio of IC50 for mouse T cells to IC50 for ICR mouse B cells. The format is functional.
In test [6] the test system is Jurkat. The test can be described thus: Selectivity ratio of IC50 for human Jurkat cells to IC50 for ICR mouse B cells.
Test [7] addresses T2, Dihydroorotate dehydrogenase (Plasmodium falciparum, UniProt Q54A96).
T2 sequence (Q54A96 whole entry): T1 sequence (whole entry)
Kind of test: Inhibition of Plasmodium falciparum DHODH expressed in Escherichia coli BL21 (DE3) using L-dihydroorotate as substrate after 10 mins by DCIP dye reduction assay. A digest of the protocol:
as §1

Molecules are shown by their SMILES. Bounds are passed on as bounds.

Dihydroorotate dehydrogenase (quinone), mitochondrial, sequence (Q02127 whole entry): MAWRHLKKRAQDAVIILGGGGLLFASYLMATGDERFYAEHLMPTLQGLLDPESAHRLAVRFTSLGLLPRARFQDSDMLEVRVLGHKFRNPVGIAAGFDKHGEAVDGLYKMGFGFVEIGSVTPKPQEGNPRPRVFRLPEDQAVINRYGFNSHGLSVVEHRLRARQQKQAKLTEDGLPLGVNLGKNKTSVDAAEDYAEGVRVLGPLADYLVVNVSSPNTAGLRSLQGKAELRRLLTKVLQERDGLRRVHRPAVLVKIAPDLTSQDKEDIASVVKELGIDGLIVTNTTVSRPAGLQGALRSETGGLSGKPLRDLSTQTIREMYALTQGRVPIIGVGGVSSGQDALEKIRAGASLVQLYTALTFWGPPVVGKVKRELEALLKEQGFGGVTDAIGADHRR

In the case of `Cc1ccccc1C(=O)Nc1cc(Cl)c(O)c(Cl)c1`, in test [1], half-maximal inhibition (IC50) required 16.1 µM. In test [2], the inhibition was < 20%.

`CC1=NN(c2ccccc2)C(=O)/C1=C/c1ccc(-c2cccc(C(=O)O)c2)o1`: the 50% inhibitory concentration (IC50) in test [1] is 2.74 µM; in test [3], > 100 µM; with Jurkat [4], > 100 µM; in test [5], 73.5 µM. The inhibition in test [2] was < 20%.

For the molecule `CCc1cccc(NC(=O)/C=C/c2ccc(Cl)c(Cl)c2)c1`, the IC50 was 0.55 µM in test [1], 11.2 µM in test [3], 30.1 µM with Jurkat [4] and 8.38 µM in test [5]. Moreover, the inhibition in test [2] is < 20%.

As to `O=C(/C=C/c1ccc(F)cc1)Nc1ccccn1`, the IC50 in test [1] was 13 µM. Also, the inhibition in test [2] was < 20%.

As for `C/C(O)=C(\C#N)C(=O)Nc1ccc(C(F)(F)F)cc1` [TERIFLUNOMIDE], the results for the half-inhibitory concentration (IC50) (in test [3]; with Jurkat [4]; in test [5]) were 4.07 µM, 26.7 µM and 48 µM, respectively.

As to `COc1cccc(C(=O)Nc2nc3ccccc3s2)c1`, the IC50 is 6.83 µM in test [1], 16.1 µM in test [3], > 100 µM in the test with Jurkat [4] and > 100 µM in test [5]. Further, the inhibition in test [2] is < 20%.

Regarding `Oc1ccc(/C=N/c2cccc3ccccc23)c(O)c1`, the IC50 in test [1] was found to be 0.78 µM; in test [3], 11.3 µM; with Jurkat [4], 26.3 µM; in test [5], 23.6 µM. Further, in test [2], the inhibition was < 20%.

Molecule `c1ccc2c(c1)Nc1nc3ccccc3nc1O2` had an IC50 in test [1] of 18.3 µM. For the same molecule, the inhibition in test [2] was < 20%.

Consider `COC(=O)c1ccc(Nc2nc(-c3ccc(Cl)cc3)c(C)s2)cc1`, for which the IC50 in test [1] came out at 1.27 µM; in test [3], 13 µM; in the test with Jurkat [4], 15.7 µM; in test [5] it was 13.3 µM. For the same molecule, in test [2], the inhibition was < 20%.

In the case of `Brc1ccc(-c2csc(N/N=C/c3ccccc3)n2)cc1`, the half-inhibitory concentration (IC50) in test [1] was 3.3 µM; in test [3] it was > 100 µM; in the test on Jurkat [4], 1.07 µM; in test [5], > 100 µM. The inhibition in test [2] is < 20%.

For the molecule `O=C(/C=C/c1ccc(O)c(C(=O)O)c1)c1ccc(Cl)cc1`, the entries for the “Ratio IC50” value with T-cell and in the test on Jurkat [6] were 17 and 26, respectively. For the same molecule, the IC50 in test [1] is 6.06 µM; in test [3] it was 1.78 µM; in the test on Jurkat [4], 45.7 µM; in test [5] it was 30.2 µM. In test [2], the inhibition was < 20%.

For `Oc1ccc(/N=C/c2ccc3ccccc3c2)cc1`, the IC50 in test [1] was 3.96 µM; in test [3], 9.93 µM; in the test with Jurkat [4], 45.7 µM; in test [5], 9.45 µM. In addition, the inhibition in test [2] is < 20%.

In the case of `C/C=C/C[C@@H](C)[C@@H](O)[C@H]1C(=O)N[C@@H](CC)C(=O)N(C)CC(=O)N(C)[C@@H](CC(C)C)C(=O)N[C@@H](C(C)C)C(=O)N(C)[C@@H](CC(C)C)C(=O)N[C@@H](C)C(=O)N[C@H](C)C(=O)N(C)[C@@H](CC(C)C)C(=O)N(C)[C@@H](CC(C)C)C(=O)N(C)[C@@H](C(C)C)C(=O)N1C` [CYCLOSPORINE], the IC50 with Jurkat [4] was > 10 µM.

With `O=C(Nc1nc2ccccc2s1)c1ccc(Cl)cc1Cl`, the IC50 was 4.67 µM in test [7]; 1.83 µM in test [1]; 19.9 µM in test [3]; > 100 µM in the test on Jurkat [4]; 58.5 µM in test [5].

As for `O=Cc1ccccc1/C=N/Nc1nc(-c2ccccc2)cs1`, the concentration for half-maximal inhibition (IC50) in test [1] was 0.11 µM; in test [3], 14 µM; in the test on Jurkat [4], > 100 µM; in test [5], 12.4 µM. Further, in test [2], the inhibition is < 20%.

In the case of `O=C(Nc1nc2ccccc2s1)c1cccc(C(Cl)(Cl)Cl)c1`, the half-maximal inhibitory concentration (IC50) in test [7] came out at 1.93 µM; in test [1] it was 0.34 µM; in test [3] it was 8.74 µM; in the test on Jurkat [4], 43.5 µM; in test [5], 25.4 µM.

With `O=c1cc(-c2ccc(O)c(O)c2)oc2ccccc12`, the half-inhibitory concentration (IC50) was found to be 9.48 µM in test [7] and 12.4 µM in test [1].

For the molecule `CC(=O)c1sc(Nc2ccc(C)c(Cl)c2)nc1C`, the IC50 was 0.76 µM in test [7]; 0.93 µM in test [1]; 4.65 µM in test [3]; 5.39 µM in the test on Jurkat [4]; 9.58 µM in test [5].

Take `O=C(O)c1ccc(/C=N/c2cccc3ccccc23)cc1`: the IC50 in test [1] was 15.6 µM. Also, in test [2], the inhibition is < 20%.

In turn, `Cc1ccc(C)c(/N=C/c2cccc(O)c2O)c1` yielded an IC50 in test [1] of 17.8 µM. Besides, the inhibition in test [2] is < 20%.
